Reference: ChEMBL document CHEMBL1649306, “Arylimidamide DB766, a potential chemotherapeutic candidate for Chagas' disease treatment” (Antimicrob Agents Chemother, 2010)
The source made the active and inactive calls. No cut-off for these calls is given here.

Columns and labels:
Trypanosoma cruzi [1] = test: Antitrypanosomal activity against bloodstream forms of Trypanosoma cruzi Columbian after 24 hrs by light microscopy in presence of 50% mouse blood; type: functional, organism-based
How it was run: (§1)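 Bloodstream trypomastigotes kept at 4°C for 24 h in freshly isolated 50% mouse blood with serial dilutions (up to 32 μM). Motile live parasites counted in a Neubauer chamber by light microscopy; IC50 calculated as concentration reducing parasite number by 50%.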

Trypanosoma cruzi [2] = test: Antitrypanosomal activity against Trypanosoma cruzi 960 epimastigotes after 24 hrs by light microscopy; type: functional, organism-based; settings: Trypanosoma cruzi, 960, 24 h
How it was run: (§2)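 Epimastigotes from 5-day exponential cultures, 5 × 10^6 parasites/ml in LIT medium, incubated at 28°C up to 96 h with DB766 0 to 32 μM or Bz 0 to 250 μM. Counted daily in a Neubauer chamber. IC50 averaged from at least three determinations in duplicate.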

Trypanosoma cruzi [3] = test: Antitrypanosomal activity against Trypanosoma cruzi Columbian bloodstream forms infected in C3H mouse assessed as decrease in parasite load at 50 mg/kg/day, ip p administered 5 days postinfection for 10 consecutive days measured after 120 days; type: functional, organism-based
Trypanosoma cruzi [4] = test: Antitrypanosomal activity against Trypanosoma cruzi Y bloodstream forms infected in Swiss-Webster mouse assessed as reduction in parasite-induced weight loss in mouse at 100 mg/kg/day, po administered 5 days postinfection for 10 consecutive days measured on day 120; type: functional, organism-based
How it was run: (§3)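 Body weight of infected, treated mice followed from 0 to 120 dpi.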

Trypanosoma cruzi [5] = test: Antitrypanosomal activity against bloodstream forms of Trypanosoma cruzi Y after 24 hrs by light microscopy in presence of 96% mouse blood; type: functional, organism-based
How it was run: (§4)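 Bloodstream trypomastigotes held at 4°C in freshly isolated mouse blood (96%) with serial dilutions up to 32 μM. Live motile parasites counted by light microscopy in a Neubauer chamber, giving an IC50 for each exposure time.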

Trypanosoma cruzi [6] = test: Antitrypanosomal activity against Trypanosoma cruzi Y bloodstream forms infected in Swiss-Webster mouse assessed as decrease in parasite-induced cardiac inflammation in mouse at 100 mg/kg/day, ip administered 5 days postinfection for 10 alternate days measured after 14 days postinfection; type: functional, Heart; parameters: scale not given: the % may be the effect or the level left; settings: route intraperitoneal
Trypanosoma cruzi [7] = test: Antitrypanosomal activity against bloodstream forms of Trypanosoma cruzi Y after 24 hrs by light microscopy in presence of 50% mouse blood; type: functional, organism-based; how it was run: as §1
Trypanosoma cruzi [8] = test: Antitrypanosomal activity against Trypanosoma cruzi MS1523 epimastigotes after 24 hrs by light microscopy; type: functional, organism-based; settings: MS1523, 24 h; how it was run: as §2
Mus musculus [9] = test: Cardiotoxicity in […] mouse assessed as effect on heart rate level at 100 mg/kg/day, ip; type: toxicity, organism-based; parameters: route intraperitoneal; settings: in vivo
How it was run: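 Colombian strain, 5 × 10³ bloodstream forms i.p. into male C3H/He mice; 100 mg/kg/day given i.p. or by gavage (0.1 ml) daily for 10 doses from parasitemia onset. Mice sedated with diazepam (20 mg/kg i.p.), supine; eight-lead ECG from subcutaneous limb needle electrodes plus precordial lead II. Signal-averaged ECG; heart rate as beats per minute.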

[10] = Cytotoxicity against Swiss-Webster mouse cardiomyocytes after 24 hrs by MTT assay; type: cell-based, Cardiomyocyte; settings: read-out: LC50
How it was run: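 Primary embryonic cardiomyocytes from Swiss mice, uninfected, incubated 24 h or 72 h at 37°C, 5% CO2, with 0 to 96 μM in DMEM. MTT read at 490 nm; LC50 taken as concentration reducing viability by 50%; at least three experiments in duplicate.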

Trypanosoma cruzi [11] = test: Antitrypanosomal activity against Trypanosoma cruzi 762 epimastigotes after 24 hrs by light microscopy; type: functional, organism-based; settings: Trypanosoma cruzi, 762, 24 h; how it was run: as §2
Trypanosoma cruzi [12] = test: Antitrypanosomal activity against Trypanosoma cruzi 956 epimastigotes after 24 hrs by light microscopy; type: functional, organism-based; settings: Trypanosoma cruzi, 956, 24 h; how it was run: as §2
Mus musculus [13] = test: Toxicity in […](H-2k) mouse assessed as mortality at cumulative dose of 200 mg/kg, ip measured after 48 hrs; type: organism-based; parameters: dose 200 mg/kg, route intraperitoneal; settings: in vivo
How it was run: (§5)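 Uninfected 8–10-week-old female and male Swiss Webster and C3H/He (H-2k) mice injected i.p. on day 1 every 2 h with escalating doses: 5, 15, 30, 50 and 100 mg/kg (cumulative 20, 50, 100, 200 mg/kg). Toxic and subtoxic signs inspected on days 2–3 per OECD guidelines; tolerated dose set at 48 h.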

Trypanosoma cruzi [14] = test: Antitrypanosomal activity against Trypanosoma cruzi Y amastigotes infected in Swiss-Webster CM cells assessed as parasite DNA to host cell nucleus ratio at 10 ug/ml after 1 hr by fluorescence and transmission electron microscopy analysis; type: functional
Trypanosoma cruzi [15] = test: Antitrypanosomal activity against Trypanosoma cruzi Columbian bloodstream forms infected in C3H mouse assessed as reduction in parasite-induced weight loss at 50 mg/kg/day, ip administered 5 days postinfection for 10 consecutive days measured after 120 days; type: functional, organism-based; how it was run: as §3
Trypanosoma cruzi [16] = test: Antitrypanosomal activity against Trypanosoma cruzi Columbian bloodstream forms infected in C3H mouse assessed as decrease in cardiac parasite load at 100 mg/kg/day, ip administered 5 days postinfection for 10 consecutive days measured after 43 days; type: functional; parameters: scale not given: the % may be the effect or the level left; settings: route intraperitoneal
How it was run: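 Male C3H/He mice infected i.p. with 5 × 10^3 Colombian strain bloodstream forms, given 100 mg/kg/day i.p. daily for 10 days. At 43 dpi, H&E-stained 3 μm heart sections scored for amastigote nests and infiltrates (>10 mononuclear cells) over at least 100 fields. Three sections each from at least three mice.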

[17] = Toxicity in […] mouse assessed as mortality at cumulative dose of 100 mg/kg, ip measured after 48 hrs; type: organism-based; parameters: dose 100 mg/kg, route intraperitoneal; settings: in vivo, read-out: Activity; how it was run: as §5
Trypanosoma cruzi [18] = test: Antitrypanosomal activity against Trypanosoma cruzi Y bloodstream forms infected in Swiss-Webster mouse assessed as survival of mouse at 25 mg/kg/day, ip administered 5 days postinfection for 10 consecutive days measured on day 120; type: functional, organism-based
How it was run: (§6)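 Male Swiss mice infected i.p. with 10^4 Y strain bloodstream forms. Given 0.2 ml i.p. at 5 and 8 dpi, or daily for 10 days from 5 dpi; reference drug given by gavage. Parasitemia measured by the Pizzi-Brener method, cumulative mortality checked daily to 120 dpi, n ≥ 6 per group.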

Trypanosoma cruzi [19] = test: Antitrypanosomal activity against bloodstream forms of Trypanosoma cruzi Y after 2 hrs by light microscopy in presence of 96% mouse blood; type: functional, organism-based; how it was run: as §4
Trypanosoma cruzi [20] = test: Antitrypanosomal activity against Trypanosoma cruzi Columbian bloodstream forms infected in C3H mouse assessed as decrease in parasite load at 25 mg/kg/day, ip administered 5 days postinfection for 10 consecutive days measured after 120 days; type: functional, organism-based
Trypanosoma cruzi [21] = test: Antitrypanosomal activity against Trypanosoma cruzi Y bloodstream forms infected in Swiss-Webster mouse assessed as survival of mouse at 50 mg/kg/day, ip administered 8 days postinfection measured on day 120; type: functional, organism-based; how it was run: as §6
Trypanosoma cruzi [22] = test: Antitrypanosomal activity against Trypanosoma cruzi 875 epimastigotes after 24 hrs by light microscopy; type: functional, organism-based; settings: Trypanosoma cruzi, 875, 24 h; how it was run: as §2
Trypanosoma cruzi [23] = test: Antitrypanosomal activity against Trypanosoma cruzi Y bloodstream forms infected in Swiss-Webster mouse assessed as decrease in parasite load at 50 mg/kg/day, ip administered 5 days postinfection for 10 consecutive days measured after 8 days; type: functional; parameters: scale not given: the % may be the effect or the level left; settings: route intraperitoneal
How it was run: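 Eight-week-old male Swiss mice infected i.p. with 10^4 Y-strain bloodstream trypomastigotes; parasitemia-positive mice only (n ≥ 6). Dosing i.p. (0.2 ml) daily for 10 consecutive days from parasitemia onset (5 dpi). Parasitemia at the 8 dpi peak counted by Pizzi-Brener method; reduction relative to infected untreated group.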

Question: What does the source list for `CC(C)Oc1cc(NC(=N)c2ccccn2)ccc1-c1ccc(-c2ccc(NC(=N)c3ccccn3)cc2OC(C)C)o1`?
Answer: IC50 (Trypanosoma cruzi [1]): 1000 nM; IC50 (Trypanosoma cruzi [2]): 90 nM; IC90 (Trypanosoma cruzi [2]): 280 nM; Activity (Trypanosoma cruzi [3]): Active; Activity (Trypanosoma cruzi [4]): Active; IC50 (Trypanosoma cruzi [5]): 60 nM; Activity (Trypanosoma cruzi [6]): 78%; IC50 (Trypanosoma cruzi [7]): 710 nM; IC50 (Trypanosoma cruzi [8]): 170 nM; IC90 (Trypanosoma cruzi [8]): 410 nM; Activity (Mus musculus [9]): Toxic; CC50 at 24 h [10]: > 32000 nM; IC50 (Trypanosoma cruzi [11]): 60 nM; IC90 (Trypanosoma cruzi [11]): 180 nM; IC50 (Trypanosoma cruzi [12]): 160 nM; IC90 (Trypanosoma cruzi [12]): 320 nM; Activity (Mus musculus [13]): Non-toxic; Ratio (Trypanosoma cruzi [14]): 2.1; Activity (Trypanosoma cruzi [15]): Active; Activity (Trypanosoma cruzi [16]): 95%; mortality at 48 h [17]: 80%; Activity (Trypanosoma cruzi [18]): Active; IC50 (Trypanosoma cruzi [19]): 560 nM; Activity (Trypanosoma cruzi [20]): Active; Activity (Trypanosoma cruzi [21]): Active; IC50 (Trypanosoma cruzi [22]): 60 nM; IC90 (Trypanosoma cruzi [22]): 240 nM; Activity (Trypanosoma cruzi [23]): 98%
